# A selection: hits, their analogues and other compounds. The true share with any hit is near 1.9%.
# TAG inh: inhibitors of triacylglycerol accumulation, primary screen, cell-based, uHTS, fluorescence, H9c2; actives 0.66% (n = 230,000); H9c2 cells, Nile Red lipid (TAG) fluorescence; cells loaded with 200 µM oleic acid; inhibition, % at 12.5 µM;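 active = pattern-corrected inhibition of lipid staining of at least 50% with the nuclear-stain viability signal not falling by more than 50%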
# Hsp70 act: Hsp70 transcriptional activators, primary screen, cell-based, HeLa, Hsp70 promoter luciferase, luminescence, 10 µM; HeLa Hsp70 promoter luciferase reporter; scaled: vehicle 0, proteasome-inhibitor control 100%; activation, % at 10 µM; actives 0.04% (n = 200,000);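 active = activation above the mean across all tested compounds plus 3 SD, cutoff set per campaign, cut at about 5.5% in these data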
# Rad51 HR inh: human RAD51 strand exchange inhibitors, primary screen, biochemical, fluorescence | DNA repair protein RAD51 homolog 1 (Homo sapiens), Q06609 | inhibition, % at 10 µM | hRad51 DNA strand exchange, fluorescence dequenching | actives 0.085% (n = 200,000);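 active = inhibition above 40% at the single screening dose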
# Target sequence (Q06609 whole entry, looked up): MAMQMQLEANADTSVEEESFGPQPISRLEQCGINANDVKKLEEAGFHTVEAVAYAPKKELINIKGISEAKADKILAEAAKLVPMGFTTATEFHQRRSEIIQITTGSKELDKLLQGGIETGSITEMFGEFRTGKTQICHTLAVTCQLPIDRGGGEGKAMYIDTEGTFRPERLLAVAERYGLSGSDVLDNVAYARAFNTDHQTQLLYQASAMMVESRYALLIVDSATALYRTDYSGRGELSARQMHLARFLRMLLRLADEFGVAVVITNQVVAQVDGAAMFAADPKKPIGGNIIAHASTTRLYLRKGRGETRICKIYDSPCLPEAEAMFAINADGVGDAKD
#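 Material: Human Rad51 nucleoprotein filaments preassembled on unlabelled ssDNA | Also added: Labelled 47-mer dsDNA for strand exchange | Dosing: Single dose, 10 µM final compound | Schedule: 30-min compound preincubation and 15-min exchange, both room temperature | Technique: Fluorescence dequenching at 485/520 nm | Measure: Percent inhibition relative to plate controls and blanks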
# GAA850 FXN act: FXN promoter activators, primary screen, cell-based, luciferase luminescence, HEK293 lucGAA850; HEK293 lucGAA850 FXN promoter luciferase reporter, 24 h; percent of 10 µM SAHA response; actives 0.56% (n = 360,000); activation, % at 6 µM;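 active = activation above the average of all compounds screened plus 3 SD, cutoff fixed separately per campaign, cut at about 7.5% in these data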
# HIF act: HIF pathway transcriptional activators, primary screen, cell-based, U2OS HRE-luciferase, luminescence; U2OS HRE-luciferase reporter; normalized: DMSO 0%, desferrioxamine 100%; activation, % at 7.5 µM (by protocol); actives 0.32% (n = 300,000);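 active = mean activation of at least 10% of the iron chelator positive control signal, with at least half of replicates also reaching 10%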
# ABHD5-PLIN5 inh: ABHD5-PLIN5 interaction inhibitors, primary screen, cell lysate, split luciferase complementation, luminescence; Perilipin-5 (Homo sapiens) + 1-acylglycerol-3-phosphate O-acyltransferase ABHD5 (Homo …; Split G. princeps luciferase complementation, 4 h; inhibition, % at 4 µM; actives 0.78% (n = 360,000); AID 602281, 2012;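 active = inhibition above the mean inhibition across every tested compound plus 3 SD, cut at about 22% in these data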
# GAA30 FXN cntr: GAA30 FXN promoter activators, confirmation, counter-screen for GAA850 frataxin promoter activator project, cell-based, luminescence, HEK293, lucGAA30, triplicate | HEK293 lucGAA30 FXN promoter luciferase, 24 h; DMSO = 0%, 5 µM ipriflavone = 100% | AID 588350, 2011 | actives 66% (n = 1,900) | shares compounds with GAA850 FXN act | activation, % at 6 µM;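 active = mean activation above the mean of solvent-only control wells plus 3 SD, cut at about 22% in these data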;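 also: counterscreen of GAA850 promoter hits where activity marks nonselective or luminescence artifacts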
# GAA850 confirm: FXN GAA850 promoter activators in reporter cells, confirmation, cell-based, luminescence, HEK293 lucGAA850, triplicate; actives 86% (n = 1,900); activation, % at 6 µM; HEK293 lucGAA850 FXN promoter luciferase reporter, 24 h; 100% = activation by SAHA; shares compounds with GAA850 FXN act;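 active = mean activation above a set limit taken from the primary screen, cut at about 8% in these data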
# Numbers stand for hits; n = inactive; x = not tested or not shown.
SMILES,TAG inh,Hsp70 act,Rad51 HR inh,GAA850 FXN act,HIF act,ABHD5-PLIN5 inh,GAA30 FXN cntr,GAA850 confirm
CCCc1c(C(=O)N/N=C(\C)c2ccccc2O)nnn1-c1nonc1N,n,x,x,n,x,n,x,x
Cc1cc2c(cc1C)N(CC(=O)N1CCCC1)C(=O)CC(c1ccccc1)=N2,n,n,n,7.8,n,n,78.4,22.4
CCn1c(=O)[nH]c(=O)c2c(N)c(C(=O)c3cc(F)ccc3F)sc21,n,x,n,8.7,n,n,23.1,17.6
O=c1c(Cl)c(Nc2cccc(Cl)c2)cnn1-c1nc2ccccc2s1,x,n,n,n,n,n,x,x
Nc1nc(-c2ccccc2)cc(-c2ccccc2O)n1,x,n,n,9.3,n,n,53.5,47.6
O=C(NCc1nc2ccccc2[nH]1)c1ccccc1F,n,x,x,n,n,n,x,x
Cc1cccc(N2C(=O)N3[C@H](c4ccc(Br)cc4)[C@@H]4C(=O)N(C(C)(C)C)C(=O)[C@@H]4[C@]3(Cc3ccc(Cl)cc3)C2=O)c1,n,x,x,10,n,n,n,17
COc1cc(CNCCO)cc(Cl)c1OCc1ccc(Cl)cc1Cl,n,n,n,n,n,n,x,x
CCOC(=O)c1ccccc1NC(=O)Nc1ccc(OC)c(OC)c1,x,n,n,9.6,n,n,n,10
O=C(Nc1ccccc1[N+](=O)[O-])C1=C(O)CCn2c1nc1ccccc12,x,n,n,9.2,n,n,n,16
CC(C)CN(C(=O)C(c1ccccc1)c1ccccc1)c1c(N)n(CC(C)C)c(=O)[nH]c1=O,n,n,n,7.9,n,n,n,n
CCOc1ccc(Cl)cc1CNCCCSc1nc(C)cc(C)n1,x,x,x,n,n,n,x,x
Cc1cccc(C(=O)NNC(=O)c2ccc(NS(=O)(=O)c3cccs3)cc2)c1C,n,x,x,n,x,n,x,x
C[C@@H]1CN([C@@H](C)CO)C(=O)c2cccc(NC(=O)Nc3ccc4c(c3)OCO4)c2O[C@H]1CN(C)S(=O)(=O)c1cn(C)cn1,n,x,x,n,x,n,x,x
C=CCNc1nc(Cl)nc(Nc2ccc(OC)cc2)n1,x,n,n,8.1,n,n,64,25
Cc1onc(-c2ccccc2Cl)c1C(=O)NCc1ccc(F)cc1,n,x,x,n,n,n,x,x
O=C(/C=C/C=C/c1ccccc1)c1ccco1,x,x,n,9.5,n,n,106,44
COc1cc2c(cc1OC)-c1nnc(-c3cccs3)n1C(C)(C)C2,n,n,n,13,n,n,n,8.2
Cc1cc(O)c(NC(=O)c2ccc(Br)o2)cc1C,x,n,n,9.3,n,n,91,27
COC(=O)c1c(NC(=O)CN2CCC3(O)CCCCC3C2c2cc(OC)ccc2OC)sc(C)c1C (stereo unspecified),n,n,n,12,n,n,n,9.9
O=C(Nc1ccc(Cl)cc1Cl)c1ccc2c(=O)n3c(nc2c1)CCC3,n,x,x,n,n,n,x,x
Cc1cc2nc3ccc(N(C)C)cc3nc2cc1N,n,x,x,7.8,n,n,119.3,34.3
COc1ccc(CN2CCC2(C)C(=O)Nc2cccc(NS(C)(=O)=O)c2)c2ccccc12 (stereo unspecified),n,x,x,17,x,n,n,19
COc1ccc(S(=O)(=O)n2nc(-c3cc(OC)c(OC)c(OC)c3)cc2N)cc1OC,n,n,n,n,x,n,x,x
CCOC(=O)c1sc(NC(=O)CCN2CCCCCC2)c(C(=O)OCC)c1C,x,n,n,10,n,n,n,n
SMILES,TAG inh,Hsp70 act,Rad51 HR inh,GAA850 FXN act,HIF act,ABHD5-PLIN5 inh,GAA30 FXN cntr,GAA850 confirm
O=C(N/N=C/c1ccncc1)C1CC1(c1ccccc1)c1ccccc1 (stereo unspecified),n,x,n,n,n,n,x,x
COC(=O)C1=C[C@@H](C(=O)OC)[C@@H]2C3=C(C(=O)[C@@]2(C)NC(=O)c2ccccc2)[C@H](C)n2c(=O)n(C)c(=O)n2[C@@H]3C1,n,x,n,n,n,n,x,x
COc1ccc(-c2cc(C)no2)cc1S(=O)(=O)NCc1ccc(OC(C)C)cc1,x,x,x,n,n,n,x,x
CCOc1cc(C)c(S(=O)(=O)NCCCn2ccnc2)cc1C,x,x,x,n,n,n,x,x
C/C(CCc1ccccc1)=N\NC(=O)c1ccccc1[N+](=O)[O-],x,n,x,n,n,n,x,x
O=C(Nc1ncc(Cc2cccc(Cl)c2)s1)C1CCCO1 (stereo unspecified),n,n,n,8.2,n,n,87,28
N#Cc1ccc(-c2csc(NNC(=O)c3ccccc3)n2)cc1,n,n,n,n,n,n,x,x
COc1ccc(CCNC(=O)c2c(C)nc3ccccn23)cc1,n,n,n,n,n,n,x,x
CCOC(=O)c1c(CN2CCOCC2)n(-c2ccccc2)c2cc(Br)c(O)c(CN(C)C)c12,x,n,n,n,n,n,x,x
Cc1ccc(OCCCCNC(C)c2ccccc2)c(C)c1 (stereo unspecified),x,x,x,7.7,n,n,24,8.8
COC(=O)[C@@H]1[C@@H](C#N)C2(c3ccccc3-c3ccccc32)N(c2ccc(Cl)cc2)N1C#N,n,n,n,12,n,n,n,19
O=C(N/N=C/c1ccc(O)c([N+](=O)[O-])c1)C1CC1(c1ccccc1)c1ccccc1 (stereo unspecified),x,n,n,10,n,n,32,19
C[C@@H](NC(=O)c1coc(=O)c(Br)c1)c1ccccc1,x,n,n,8.8,n,n,n,n
COc1ccc(NC(=O)c2ccco2)cc1NC(=O)c1cccs1,x,n,n,9.4,n,n,23,n
O=C(NCCN1CCOCC1)c1cc(-c2cccs2)on1,x,n,n,17,n,n,116,55
CCOC(=O)C1CCN(C2=NC(=O)/C(=C/c3ccc(OC)c(OC)c3)S2)CC1,x,x,x,n,n,n,x,x
CC1Cc2ccccc2N1C(=O)CNCCCN(C)C (stereo unspecified),x,n,x,n,n,n,x,x
O=C(NCCN1CCOCC1)c1cc2sccc2n1Cc1ccc(F)cc1,x,n,n,8.8,n,n,n,8.3
NNc1nc(-c2ccccc2)cc(-c2ccccc2O)n1,x,n,n,n,n,n,x,x
Cc1ccnc(NC(=O)CCCc2ccccc2)c1,x,n,x,n,n,n,x,x
Nc1ncnc2c1ncn2[C@@H]1O[C@H](CNCC(O)CO)[C@@H](O)[C@H]1O (stereo partly specified),n,x,x,n,x,n,x,x

# Bioassay records as filed in PubChem BioAssay.
